Data: paper PMC4180501 (Biochimica et biophysica acta, 2012)
Numbering of substitutions follows the chain as printed.

Columns and labels:
GK-W167 (W99R/W257F) [1] = biological target: T1, GK-W167 (W99R/W257F) (Homo sapiens, UniProt P35557, W257F/W99R); test: NADP+-coupled spectrophotometric kinetic assay; type: biochemical; conditions: W-167, no GKA
T1 sequence (P35557 1-465 W99R/W257F): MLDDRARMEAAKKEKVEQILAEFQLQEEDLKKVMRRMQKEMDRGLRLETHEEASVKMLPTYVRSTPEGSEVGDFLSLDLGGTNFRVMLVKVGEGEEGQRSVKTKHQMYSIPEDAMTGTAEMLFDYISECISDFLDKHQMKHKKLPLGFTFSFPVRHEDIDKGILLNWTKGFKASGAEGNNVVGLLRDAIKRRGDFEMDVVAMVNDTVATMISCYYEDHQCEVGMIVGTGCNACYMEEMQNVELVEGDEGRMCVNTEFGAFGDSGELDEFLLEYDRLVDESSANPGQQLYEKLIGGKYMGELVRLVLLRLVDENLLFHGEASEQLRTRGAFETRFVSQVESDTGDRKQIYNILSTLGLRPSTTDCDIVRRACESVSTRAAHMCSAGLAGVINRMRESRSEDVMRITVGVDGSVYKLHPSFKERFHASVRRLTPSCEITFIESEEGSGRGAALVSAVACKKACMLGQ
Outline: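 Recombinant human β-cell glucokinase single-Trp variant, expressed in E. coli as a GST fusion and sequence-verified. Catalytic parameters came from an NADP+-coupled spectrophotometric assay run with or without 30% glycerol. Hill coefficient and glucose S0.5 were obtained by fitting v/Vmax = [glucose]^H/(K′+[glucose]^H), with […].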

GK-WT [2] = biological target: T2, GK-WT (Homo sapiens, UniProt P35557); test: D-glucose binding by tryptophan fluorescence titration; conditions: for ΔG of glucose binding / ΔH of glucose binding / ΔS of glucose binding: pure wild type GK, 25 °C, pH 7.3, Vant Hoff plot
T2 sequence (P35557 1-465): T1 sequence (P35557 1-465 W99R/W257F) with R99W, F257W

GK- W257 (W99R/W167F) = biological target: T3, GK- W257 (W99R/W167F) (Homo sapiens, UniProt P35557, W167F/W99R); test: as above; conditions: W-257, no GKA
T3 sequence (P35557 1-465 W99R/W167F): T1 sequence (P35557 1-465 W99R/W257F) with W167F, F257W

GK-WT [3] = biological target: T2, GK-WT; test: DSC thermal denaturation
Outline: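 Wild-type recombinant human GK was run by DSC at 0.3 mg/ml (6 µM) in 5 mM phosphate, 100 mM KCl, pH 7.3, in buffer or 20% glycerol, with glucose up to 300 mM. The scan was 0.25 degree/min against a protein-free reference. Tm was plotted against glucose and fit to a hyperbola for EC50. Unfolding rate constant used k=vCp/(Qt−Q) to derive activation energy.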

GK-W167 (W99R/W257F) [4] = biological target: T1, GK-W167 (W99R/W257F); test: DSC thermal denaturation; conditions: W-167 in buffer, 300 mM D-glucose
Outline: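 Samples were degassed and scanned by DSC at 0.25 degree/min against a reference holding everything except protein. Tm and calorimetric ΔH were taken by integrating the Cp-vs-temperature thermogram; Cpm is the apparent heat capacity at the maximum.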

[5] = GK-WT in 20% glycerol, 300 mM D-glucose
[6] = GK-WT in buffer, 300 mM D-glucose
[7] = GK-WT, 20% glycerol, 7.5 mM D-glucose
[8] = GK-WT, 20% glycerol, 50 mM D-glucose
[9] = GK-WT, 20% glycerol, 100 mM D-glucose
[10] = GK-WT, 20% glycerol, 200 mM D-glucose
[11] = GK-WT, buffer, 7.5 mM D-glucose
[12] = GK-WT, buffer, 100 mM D-glucose
[13] = GK-WT, buffer, 200 mM D-glucose

SMILES: OC[C@H]1OC(O)[C@H](O)[C@@H](O)[C@@H]1O (stereo partly drawn) [D-glucose]
- Glucose S0.5 (GK-W167 (W99R/W257F) [1]; 30% glycerol): 0.82 mM
- kcat (GK-W167 (W99R/W257F) [1]; 30% glycerol): 26.2 s⁻¹
- nH (Hill coefficient towards glucose) (GK-W167 (W99R/W257F) [1]; 30% glycerol): 1.32
- Glucose S0.5 (GK-W167 (W99R/W257F) [1]; no glycerol): 2.28 mM
- kcat (GK-W167 (W99R/W257F) [1]; no glycerol): 69.9 s⁻¹
- nH (Hill coefficient towards glucose) (GK-W167 (W99R/W257F) [1]; no glycerol): 1.53
- Kd (GK-WT [2]; D-glucose binding KD, GK-WT, no GKA, 20% glycerol): 1.8 mM
- Kd (GK-WT [2]; D-glucose binding KD, GK-WT, no GKA, no glycerol): 7.4 mM
- Kd (GK-WT [2]; glucose KD, 11 °C, absence of glycerol): 13.7 mM
- Kd (GK-WT [2]; glucose KD, 45 °C, presence of glycerol): 1.15 mM
- ΔG of glucose binding (GK-WT [2]; 20% glycerol): -3.82 kcal/mol
- ΔH of glucose binding (GK-WT [2]; 20% glycerol): 4.78 ± 0.72 kcal/mol
- ΔS of glucose binding (GK-WT [2]; 20% glycerol): 120+/−9 J/mol*K
- ΔG of glucose binding (GK-WT [2]; no glycerol): -3.13 kcal/mol
- ΔH of glucose binding (GK-WT [2]; no glycerol): 8.13 ± 0.48 kcal/mol
- ΔS of glucose binding (GK-WT [2]; no glycerol): 157+/−4 J/mol*K
- Kd (GK- W257 (W99R/W167F); 20% glycerol): 2.09 mM
- Kd (GK- W257 (W99R/W167F); no glycerol): 11.3 mM
- EC50 (GK-WT [3]; EC50 of glucose dependency of heat capacity (Cp), 20% glycerol, hyperbolic fit): 35 mM
- Cp^m (GK-WT [3]; [5]): 222.2 kJ/mol/°C
- ΔH thermal denaturation (GK-WT [3]; [5]): 169 kcal/mol
- Tm (GK-WT [3]; GK-WT in 20% glycerol, 300 mM D-glucose, DSC): 56.9 °C
- Cp^m (GK-WT [3]; [6]): 130.5 kJ/mol/°C
- ΔH thermal denaturation (GK-WT [3]; [6]): 135 kcal/mol
- Tm (GK-WT [3]; GK-WT in buffer, 300 mM D-glucose, DSC): 52.2 °C
- Cp^m (GK-WT [3]; [7]): 148.1 kJ/mol/°C
- Ea thermal denaturation (GK-WT [3]; [7]): 175.3 kcal/mol
- Tm (GK-WT [3]; [7]): 52.6 °C
- Cp^m (GK-WT [3]; [8]): 186.2 kJ/mol/°C
- Ea thermal denaturation (GK-WT [3]; [8]): 190.1 kcal/mol
- Tm (GK-WT [3]; [8]): 54.8 °C
- Cp^m (GK-WT [3]; [9]): 196.2 kJ/mol/°C
- Ea thermal denaturation (GK-WT [3]; [9]): 193.6 kcal/mol
- Tm (GK-WT [3]; [9]): 55.5 °C
- Cp^m (GK-WT [3]; [10]): 212.5 kJ/mol/°C
- Ea thermal denaturation (GK-WT [3]; [10]): 190.1 kcal/mol
- Tm (GK-WT [3]; [10]): 56.3 °C
- Ea thermal denaturation (GK-WT [3]; GK-WT, 20% glycerol, 300 mM D-glucose): 189.3 kcal/mol
- Cp^m (GK-WT [3]; [11]): 63.2 kJ/mol/°C
- Ea thermal denaturation (GK-WT [3]; [11]): 120 kcal/mol
- Tm (GK-WT [3]; [11]): 48.0 °C
- Cp^m (GK-WT [3]; GK-WT, buffer, 25 mM D-glucose): 90.8 kJ/mol/°C
- Ea thermal denaturation (GK-WT [3]; GK-WT, buffer, 25 mM D-glucose): 134.4 kcal/mol
- Tm (GK-WT [3]; GK-WT, buffer, 25 mM D-glucose): 49.5 °C
- Cp^m (GK-WT [3]; GK-WT, buffer, 50 mM D-glucose): 101.7 kJ/mol/°C
- Ea thermal denaturation (GK-WT [3]; GK-WT, buffer, 50 mM D-glucose): 137.5 kcal/mol
- Tm (GK-WT [3]; GK-WT, buffer, 50 mM D-glucose): 50.0 °C
- Cp^m (GK-WT [3]; [12]): 109.6 kJ/mol/°C
- Ea thermal denaturation (GK-WT [3]; [12]): 136 kcal/mol
- Tm (GK-WT [3]; [12]): 50.9 °C
- Cp^m (GK-WT [3]; [13]): 128.4 kJ/mol/°C
- Ea thermal denaturation (GK-WT [3]; [13]): 140.3 kcal/mol
- Tm (GK-WT [3]; [13]): 52.2 °C
- Ea thermal denaturation (GK-WT [3]; GK-WT, buffer, 300 mM D-glucose): 137 kcal/mol
- Cp^m (GK-W167 (W99R/W257F) [4]): 90.4 kJ/mol/°C
- ΔH thermal denaturation (GK-W167 (W99R/W257F) [4]): 97.99 kcal/mol
- Tm (GK-W167 (W99R/W257F) [4]; DSC): 53.4 °C
